Data as given in PubChem BioAssay AID623991 (Broad Institute, 2012).
Activity calls are given as the source filed them.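 How the source made its calls: active means inhibitors lowering the signal whose fitted half-maximal concentration is at most twice the top valid tested dose; inconclusive means flat curve with partial inhibition, or a poor curve fit; inactive means effect opposite to expected, flat near zero, or too weak.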

Target: PvdQ acyl-homoserine lactone acylase (Pseudomonas aeruginosa LESB58)
Assay: PvdQ acylase inhibitors, dose response, biochemical, 4-MU laurate fluorescence, dry powder, set 3 (AID 623991)
Conditions: Purified PvdQ, 4-MU laurate hydrolysis
In short: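 Assay system: Pseudomonas aeruginosa PvdQ acylase enzyme | Medium: Tris 50 mM pH 8.0, NaCl 50 mM, TCEP 0.2 mM, Triton X-100 | Dosing: 3-fold compound dilution series | Incubation: 30 min enzyme-compound pre-incubation, then 60 min substrate reaction, room temperature | Signal: Fluorescence, excitation 303–367 nm, emission 440–460 nm, reads at 0 and 60 min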

AC50 [nM] | Structure (SMILES)
11200 | N#CC1c2ccc(Cl)cc2CCc2cccnc21 (stereo not given)
7770 | COCCOCCC(C#N)c1ccc(Cl)cc1 (stereo not given)
119 | N#CC(c1ccc(F)cc1)c1cccc(Cl)n1 (stereo not given)
200 | N#Cc1cccc(C(C#N)c2ccc(F)cc2)n1 (stereo not given)
3.09 | N#CC(c1ccc(Cl)cc1)c1ncccc1Cl (stereo not given)
3470 | CCCCC(C#N)c1ccc(Cl)cn1 (stereo not given)
12200 | N#CC(c1ccc(C(F)(F)F)c(Cl)n1)c1ccccc1OC(F)(F)F (stereo not given)
165 | COCCOCCC(C#N)c1ccc(F)cc1 (stereo not given)
1830 | N#CC(c1ccc(Cl)cc1)N1CCCC1 (stereo not given)
4.71 | N#CC(c1ccc(F)cc1)c1cccc(C(F)(F)F)n1 (stereo not given)
6270 | COCCC(C#N)c1ccc(Cl)cc1 (stereo not given)
1070 | CCCCC(C#N)c1ccc(Cl)cc1 (stereo not given)
< 3 | N#CC(c1cccc(C(F)(F)F)n1)c1ccc(Cl)cc1F (stereo not given)
296 | N#CC(c1ccc(Cl)cc1)c1ccccn1 (stereo not given)
17900 | CN(C)CCCC(C#N)c1ccc(Cl)cc1 (stereo not given)
15.6 | N#CC(c1cccc(Cl)n1)c1ccc(Cl)cc1F (stereo not given)
1270 | COCCC(C#N)c1ccc(F)cc1 (stereo not given)
36.8 | N#CC(c1ccc(Cl)cc1)c1cccc(Cl)n1 (stereo not given)
25.4 | N#CC(c1ccc(Cl)cc1)c1cccc(C(F)(F)F)n1 (stereo not given)
607 | CCCCC(C#N)c1ccc(F)cc1 (stereo not given)
589 | CN(C)CCCC(C#N)c1ccc(F)cc1 (stereo not given)
3190 | CCCCC(c1ccc(Cl)cc1)c1nn[nH]n1 (stereo not given)

Same assay, conditions: Purified PvdQ, 4-MU laurate hydrolysis, at 19.5 µM (top of the series)

activity change, negative = inhibition | Structure (SMILES)
inactive | CCCCC(C#N)c1ccc(F)cn1 (stereo not given)
inactive | CCCCC(C#N)c1ccccn1 (stereo not given)
inactive | COCCNC(C#N)c1ccc(Cl)cc1 (stereo not given)
